Reference: ChEMBL document CHEMBL4715813, “Allicin-inspired pyridyl disulfides as antimicrobial agents for multidrug-resistant Staphylococcus aureus” (Eur J Med Chem, 2018)
Converted amounts (≈) assume the structure as drawn.

Assays:
[1] = test system: Staphylococcus aureus; test: Antibacterial activity against vancomycin-resistant Staphylococcus aureus HIP11714 assessed as inhibition of bacterial growth incubated for 20 hrs by broth microdilution method; assay type: functional; settings: HIP11714, 20 h
How it was run: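 Broth microdilution: 0.5 McFarland suspension from an overnight culture, diluted 1:100 in cation-adjusted Mueller Hinton broth (CAMHB), given serial dilutions of test agent for 20 h at 37 °C. MIC is the lowest concentration with no visible growth.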

[2] = test system: Staphylococcus aureus; test: Disruption of membrane potential in Staphylococcus aureus after 15 to 30 mins by DiOC2(3) probe based flow cytometric anlaysis; assay type: functional, organism-based; settings: time 15-30 min
How it was run: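 An overnight S. aureus culture was diluted 1:100 in LB, shaken 2 h at 37 °C, then diluted to a final 1:200. Cells were treated with 3–30 μM, DMSO 2% vehicle or CCCP at 37 °C with shaking. At 15 and 30 min, samples were stained 20 min with DiOC2(3). Flow cytometry used ex 488 nm, green 530/30 and red 585/42, reported as red/green ratio (mean ± SEM).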

[3] = test system: Staphylococcus aureus; test: Bactericidal activity against Vancomycin-resistant Staphylococcus aureus HIP11714 assessed as bacterial killing incubated for over night; assay type: functional
How it was run: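 For MBC, 5 μL from each well was spotted on agar and incubated overnight; MBC is the lowest concentration with no visible growth. Ratio taken as MBC over MIC.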

CCCCCCCCSSc1ccccn1
MIC [1]: 6.25 µM (≈ 1.6 µg/mL) | Activity [2]: Dose-dependent effect | MBC [3]: > 50 µM
